ChEMBL document CHEMBL4706682, “Development of Novel Mitochondrial Pyruvate Carrier Inhibitors to Treat Hair Loss” (J Med Chem, 2021)
Active and inactive are the calls of the source. Unless noted, the calls are words filed in the database; no cut-off is given here.

Experiments:
[1] = test system: MCF-10A; experiment: Inhibition of MPC in human MCF-10A cells assessed as increase in cellular lactate production at 10 uM incubated for 24 to 30 hrs; type: cell-based; conditions: time 24-30 hrs
In short: (§1)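 MCF10A cells were seeded in triplicate and treated the next day with analogue or an equal volume of DMSO for 24-30 h. Lactate in the culture medium was measured on a BioProfile Basic Analyzer. It was normalized to cell number and run time to give a rate (nmol lactate per million cells per hour), relative to DMSO. Statistics were one-way ANOVA with Dunnett's post-test against DMSO.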

[2] = test system: Mus musculus; experiment: Stimulation of hair growth in C57BL/6J mouse shaved at postnatal day 50 during telogen-phase of hair cycle at 20 uM dosed topically to shaved back skin every other day for 2 weeks; type: functional, organism-based
In short: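 Wild-type C57BL/6J mice were shaved at postnatal day 50. They were treated topically every other day with about 300 µl of compound at 20 µM, suspended in Transderma Plo Ultramax gel, for up to 3 weeks; vehicle served as control. Pigmentation and hair growth (anagen entry) were photographed weekly. Mice were housed under defined pathogen-free conditions.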

[3] = test system: MCF-10A; experiment: Toxicity in human MCF-10A cells assessed as reduction in cell viability incubated for 24 to 30 hrs; type: cell-based; conditions: time 24-30 hrs
[4] = (§2) Inhibition of MPC in human MCF-10A cells assessed as reduction in oxygen consumption rate using pyruvate and malate and ADP; type: cell-based
In short: (§3)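 A Seahorse XF Analyzer measured the respiration of permeabilized MCF10A cells, with 5 mM pyruvate and 0.5 mM malate as substrates plus ADP (state 3). Cells received half-log doses from 3 nM to 10 µM. OCR (fmol O2 per cell per min) was measured in duplicate and normalized to cell number. IC50 was fitted from the dose-response.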

[5] = test system: MCF-10A; experiment: Inhibition of MPC in human MCF-10A cells assessed as increase in cellular lactate production incubated for 24 to 30 hrs; type: cell-based; conditions: time 24-30 hrs; in short: as §1
[6] = test system: MCF-10A; experiment: as §2; type: cell-based; in short: as §3

Compound	inhibition [1]	other results
N#C/C(=C\c1cn(Cc2cc(C(F)(F)F)cc(C(F)(F)F)c2)c2cccnc12)C(=O)O	Active	–
N#C/C(=C\c1cn(Cc2cc(C(F)(F)F)cc(C(F)(F)F)c2)c2cccc(OCc3ccccc3)c12)C(=O)O	inactive	–
CCOC(=O)/C(C#N)=C/c1cn(Cc2ccc(F)c(F)c2)c2ccccc12	Active	–
N#C/C(=C\c1cn(Cc2cc(C(F)(F)F)cc(C(F)(F)F)c2)c2cccc(F)c12)C(=O)O	Active	Activity [2]: Active
N#CC(C#N)=Cc1cn(-c2ccccc2)c2ccccc12	inactive	–
N#C/C(=C\c1cn(Cc2cc(C(F)(F)F)cc(C(F)(F)F)c2)c2ccccc12)C(N)=O	Active	Activity [3]: Toxic
N#C/C(=C\c1cn(Cc2cc(C(F)(F)F)cc(C(F)(F)F)c2)c2c(OCc3ccccc3)cccc12)C(=O)O	Active	–
N#C/C(=C\c1cn(Cc2ccc(F)c(F)c2)c2ccccc12)C(=O)O	Active	–
CCOP(=O)(OCC)/C(C#N)=C/c1cn(Cc2cc(C(F)(F)F)cc(C(F)(F)F)c2)c2ccccc12	Active	–
N#C/C(=C\c1cn(Cc2cc(C(F)(F)F)cc(C(F)(F)F)c2)c2ccccc12)C(=O)O	Active	Activity [2]: Active; IC50 [4]: 0.0166 µM
N#C/C(=C\c1cn(Cc2cc(C(F)(F)F)cc(C(F)(F)F)c2)c2c(F)cccc12)C(=O)O	Active	–
N#C/C(=C\c1cn(Cc2cc(C(F)(F)F)cc(C(F)(F)F)c2)c2cccc(C(=O)O)c12)C(=O)O	inactive	–
CCOC(=O)/C(C#N)=C/c1cn(Cc2cc(C(F)(F)F)cc(C(F)(F)F)c2)c2cccc(Br)c12	Active	–
CC(C)(C)OC(=O)/C(C#N)=C/c1cn(Cc2cc(C(F)(F)F)cc(C(F)(F)F)c2)c2ccccc12	inactive	–
N#C/C(=C\c1cn(Cc2ccccc2)c2ccccc12)C(=O)O	Active	–
N#C/C(=C\c1cn(Cc2cc(C(F)(F)F)cc(C(F)(F)F)c2)c2cccc(Br)c12)C(=O)O	Active	Activity [2]: Active
COc1cccc2c1c(/C=C(\C#N)C(=O)O)cn2Cc1cc(C(F)(F)F)cc(C(F)(F)F)c1	Active	–
Cc1ccc(/C=C(\C#N)C(=O)O)cc1F	inactive	–
N#C/C(=C\c1cccc(C(F)(F)F)c1Cl)C(=O)O	inactive	–
N#C/C(=C\c1cn(Cc2cc(C(F)(F)F)cc(C(F)(F)F)c2)c2nccc(Cl)c12)C(=O)O	Active	–
N#C/C(=C\c1cn(Cc2ccc(F)c(F)c2)c2ccc(F)cc12)C(=O)O	Active	–
N#C/C(=C\c1cn(Cc2cc(C(F)(F)F)cc(C(F)(F)F)c2)c2cccc(Cl)c12)C(=O)O	Active	Activity [2]: Active

Compound	inhibition [1]	other results
N#C/C(=C\c1cc(C(F)(F)F)cc(C(F)(F)F)c1)C(=O)O	inactive	–
N#C/C(=C\c1cn(Cc2cc(F)cc(F)c2)c2ccccc12)C(=O)O	Active	–
CCOC(=O)/C(C#N)=C/c1cn(Cc2cc(C(F)(F)F)cc(C(F)(F)F)c2)c2ccccc12	Active	–
N#C/C(=C\c1cn(Cc2cc(C(F)(F)F)cc(C(F)(F)F)c2)c2c(Cl)cccc12)C(=O)O	inactive	–
N#C/C(=C\c1cn(-c2ccccc2)c2ccccc12)C(=O)O	Active	inhibition [5]: Dose-dependent effect
N#C/C(=C\c1cn(Cc2cc(C(F)(F)F)cc(C(F)(F)F)c2)c2ccccc12)C(=O)N1CCOCC1	Active	Activity [3]: Toxic
N#C/C(=C\c1cn(Cc2cc(F)cc(F)c2)c2ccc(F)cc12)C(=O)O	Active	–
CCOC(=O)/C(C#N)=C/c1cn(-c2ccc(OC)cc2)c2ccccc12	Active	–
CCOC(=O)C(=Cc1cn(-c2ccccc2)c2ccccc12)C(=O)O (mixture of isomers)	inactive	–
CCOC(=O)/C(C#N)=C/c1c[nH]c2ccccc12	inactive	–
CCOC(=O)/C(C#N)=C/c1cn(-c2ccccc2OC)c2ccccc12	Active	–
COC(=O)/C(C#N)=C/c1cn(Cc2cc(C(F)(F)F)cc(C(F)(F)F)c2)c2ccccc12	inactive	–
N#C/C(=C\c1ccc(C(F)(F)F)cc1)C(=O)O	inactive	–
N#C/C(=C\c1ccc(F)cc1F)C(=O)O	inactive	–
N#C/C(=C\c1cn(Cc2cc(C(F)(F)F)cc(C(F)(F)F)c2)c2cc(Cl)ccc12)C(=O)O	inactive	–
N#C/C(=C\c1cn(Cc2cc(C(F)(F)F)cc(C(F)(F)F)c2)c2cc(OCc3ccccc3)ccc12)C(=O)O	inactive	–
CCOC(=O)/C(C#N)=C/c1cn(Cc2ccccc2)c2ccccc12	Active	–
N#C/C(=C\c1cn(Cc2ccc(F)c(F)c2)c2cc(F)ccc12)C(=O)O	Active	–
N#C/C(=C\c1cn(Cc2cc(C(F)(F)F)cc(C(F)(F)F)c2)c2ccc(Cl)cc12)C(=O)O	inactive	–
N#C/C(=C\c1cn(Cc2cc(F)cc(F)c2)c2cc(F)ccc12)C(=O)O	Active	–
N#C/C(=C\c1ccc(F)c(C(F)(F)F)c1)C(=O)O	inactive	–
CCOP(=O)(OCC)/C(C#N)=C/c1cn(Cc2cc(C(F)(F)F)cc(C(F)(F)F)c2)c2ncccc12	Active	–

Compound	inhibition [1]	other results
N#C/C(=C\c1cn(Cc2cc(C(F)(F)F)cc(C(F)(F)F)c2)c2ncccc12)C(=O)O	Active	IC50 [4]: 0.0428 µM; inhibition [6]: Active
N#C/C(=C\c1ccccc1)C(=O)O	inactive	–
CCOC(=O)/C(C#N)=C/c1cn(Cc2ccc(F)cc2)c2ccccc12	Active	–
N#C/C(=C\c1cn(Cc2cc(C(F)(F)F)cc(C(F)(F)F)c2)c2cnccc12)C(=O)O	Active	–
N#CC(Cc1cn(-c2ccccc2)c2ccccc12)C(=O)O (stereo unspecified)	inactive	–
N#C/C(=C\c1ccc(F)cc1)C(=O)O	inactive	–
N#C/C(=C\c1c[nH]c2ccccc12)C(=O)O	inactive	–
N#C/C(=C\c1cn(Cc2ccc(F)cc2)c2ccccc12)C(=O)O	Active	–
N#C/C(=C\c1ccc(F)c(F)c1)C(=O)O	inactive	–
CCOC(=O)/C(C#N)=C/c1cn(C(=O)Cc2cc(C(F)(F)F)cc(C(F)(F)F)c2)c2ccccc12	inactive	–
CCOC(=O)/C(C#N)=C/c1cn(-c2ccccc2)c2ccccc12	inactive	–
COc1ccc(-n2cc(/C=C(\C#N)C(=O)O)c3ccccc32)cc1	Active	–
N#C/C(=C\c1ccc(O)cc1)C(=O)O	inactive	–
N#C/C(=C\c1cn(-c2ccccc2)c2cccc(Cl)c12)C(=O)O	–	Activity [2]: Active
COc1ccccc1-n1cc(/C=C(\C#N)C(=O)O)c2ccccc21	Active	–
N#C/C(=C\c1cn(Cc2cc(C(F)(F)F)cc(C(F)(F)F)c2)c2nccc(Br)c12)C(=O)O	Active	–
N#C/C(=C\c1cn(Cc2cc(C(F)(F)F)cc(C(F)(F)F)c2)c2cccc(C#N)c12)C(=O)O	Active	–
N#C/C(=C\c1cn(Cc2cc(C(F)(F)F)cc(C(F)(F)F)c2)c2ccccc12)P(=O)(O)O	inactive	–
CCOC(=O)/C(C#N)=C/c1cn(Cc2cc(C(F)(F)F)cc(C(F)(F)F)c2)c2ncccc12	Active	–
CCOC(=O)/C(C#N)=C/c1cn(Cc2cc(F)cc(F)c2)c2ccccc12	Active	–
N#C/C(=C\c1ccccc1F)C(=O)O	inactive	–
CCOC(=O)/C(C#N)=C/c1cn(Cc2cc(C(F)(F)F)cc(C(F)(F)F)c2)c2cccc(F)c12	Active	–
